Laboratory results taken from article PMC2842018 (European journal of nuclear medicine and molecular imaging, 2008).

Tests used:
[1] = tested on: U-87MG cells (α3 integrin); experiment: Fluorescence microscopy of U-87MG cells stained with biotinylated LXY1; type: cell-based, human
Method in brief: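 U-87MG cells at 80–90% confluence were dissociated with 0.05% trypsin-EDTA. Each sample (3×10⁵ cells) was incubated with biotinylated peptide in PBS with 10% FBS and 1 mM MnCl2 for 30 min on ice, washed three times, given streptavidin-Alexa488 for 30 min and washed once. Cells were cytospun onto slides (2000 rpm, 2 min), mounted with DAPI medium and viewed by fluorescence microscopy. For blocking, unlabeled peptide or anti-α3 integrin antibody (clone P1B5) was co-incubated.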

[2] = tested on: α3 integrin; settings: ovarian cancer, ref [7]; cited from earlier work
[3] = tested on: glioblastoma; settings: glioblastoma patients, radiotherapy plus temozolomide; ref [1]; cited from earlier work

## cdGLGBNc-linker-linker-Biotin (disulfide) [LXY1-biotin]
[1]; biotinylated LXY1 30 min, streptavidin-Alexa488 30 min, DAPI counterstain
  staining of U-87MG cells: Strong staining

## cDGXGXXc
[2]
  binding preference and specificity: bind preferentially to ovarian cancer with high specificity against α3 integrin

## cdGLGBNc (disulfide) [LXY1]
[1]; excess unlabeled LXY1 or anti-α3 antibody (clone P1B5) as blocker, streptavidin-Alexa488
  blocking of cell staining by biotinylated LXY1: almost completely abolished

## Cn1nnc2c(C(N)=O)ncn2c1=O [temozolomide]
[3]
  median survival: 14.6 months
